# Results reported in the RNAGym collection of RNA variant scans (doi:10.1126/science.aae0568).
# Variants at the floor of the assay were thinned out.
# B1: tRNA (parent)
# chain: GUUCCGUUGGCGUAAUGGUAACGCGUCUCCCUCCUAAGGAGAAGACUGCGGGUUCGAGUCCCGUACGGAACG
# Variants of: B1
# Experiment: yeast fitness relative to wild type (ratio to wild type); higher = fitter; tRNA-Arg(CCU), competitive growth, 37 C, YPD
# Outline: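 For this measurement, the tRNA-Arg(CCU) gene was varied by chemical synthesis at a 3% per-site mutation rate across 69 sites, and each variant was placed at the native genomic locus in Saccharomyces cerevisiae. The pooled strains went through a 24-hour competition in YPD at 37°C in six parallel replicates, with amplicons from start and end populations read by 100-nucleotide paired-end sequencing. Darwinian fitness relative to wild type followed from the change in each genotype's frequency. Genotypes needed ≥ 100 starting reads, and estimates < 0.5 were set to 0.5.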
row,Variant,yeast fitness
1,GUUCCGUUGGUGUAAUGGUAACGCGUCUCCCUCCUAAGGAGGAGACUGCGUGUUCGUGUCCCGUACGGAACG [C11U A42G G51U A57U],≤ 0.5
2,GUUCCGUUGGUGUAAUGGUAACGCGUCUCCCUCCUAAGGAGAAGCCUGCGGGUUCGAGUCCCGUACGGAACG [C11U A45C],0.836
3,GUUCCGUUGGUGUAAUGGUAACGCGUCUCCCUCCUAAGGAGAAGUCUGCGGGUUCGAGUCCCGUACGGAACG [C11U A45U],0.951
4,GUUCCGUUGGUGUAAUGGUAAAGCGUCUCCCUCCUAAGGUGAAGAUUGCGGGUUCGAGUCUCGUACGGAACG [C11U C22A A40U C46U C61U],≤ 0.5
5,GUUCCGUUGGUGUAAUGGUGACCCGUCUCCUUCCUAAGGAGAAGAGUGCGGGUUCGAGUCCCGUACGGAUCG [C11U A20G G23C C31U C46G A70U],≤ 0.5
6,GUUCCGUUGGUGUAAUGGUACCGCGUGUCCCUCCUAAGCAGAAGACUGCGGGUUCGCGUCCCGUACGUAACG [C11U A21C C27G G39C A57C G68U],≤ 0.5
7,GUUCCGUUGGUGUAAUGGUACCGCGUCUCCCUCCUGAGGAGAAGACUGCGGGUUCGAGUCCCGUACGGAACG [C11U A21C A36G],≤ 0.5
8,GUUCCGUUGGUGUAAUGGUAUCGCGUCUCCCUCCUAAGGAGAAGACUGCGGGUUAGAGUCCCGUACGGAACG [C11U A21U C55A],0.632
9,GUUCCGUUGGUGUAGUGGUAACGGGUGUCCUUCCUAAGGACAAGACUGUGGGUUCGAGUCCCGUACGGAACG [C11U A15G C24G C27G C31U G41C C49U],≤ 0.5
10,GUUCCGUUGGUGUAAUGGUAACGCGUCUCCCUCCUAAGGAGAAGCCUGCGGCUUCGAGUCUCGUACGGAACG [C11U A45C G52C C61U],≤ 0.5
11,GUUCCGUUGGUGUACCGGUAGCGCGUCUCCCUCCUAAGGAGAAGACUGCGGGUUCGAGUCCCGUACGGAACG [C11U A15C U16C A21G],≤ 0.5
12,GUUCCGUUGGUGUAAUGGUAACGCGUCUCCCUCCUAAGGGGAACACUGCGGGCUAGAGUCCCGUUCGGAACG [C11U A40G G44C U53C C55A A65U],≤ 0.5
13,GUUCCGUUGGUGUAAUGGUAACGCGUCUCCCUCCUAAGGAGAAGGCUGCGGGCUCGAGUCCCGUACGGAACG [C11U A45G U53C],0.637
14,GUUCCGUUGGUGUAAUGGUAUCGCGUCUCCCUCCUAAGGACAAGACUGCGGGUUCGAGUCCCGUACGGAACG [C11U A21U G41C],0.603
15,GUUCCGUUGGUGUAAUGGUAACGCGUCUCCCUCCUAAGGAGAAGUCUGCGGGUUCGAGUCGCGUCCGGAACG [C11U A45U C61G A65C],≤ 0.5
16,GUUCCGUUGGUGUAAUGGUUACGCGUCUCCCUCCUAAGGAGAAGACUGCGGGUUCGAGUCCCGUACGGAACG [C11U A20U],0.75
17,GUUCCGUUGGUGUAAUGGUAACGCGUCUCCCUCCUAGGGAGAAGACUGCGGGUUCGAGUCCCGUACGGAACG [C11U A37G],0.896
18,GUUCCGUUGGUGUAAUGGUCACGCGUCUCCCUCCUAAGGAGAAGACUGGGGGUUCGAGUCCCGUACAGAACG [C11U A20C C49G G67A],≤ 0.5
19,GUUCCGUUGGUGUAAUGGUCACGCGUCUGCCUCCUAAGGAGAAGACUGCGGGUUCGAGUCCCGUACGGAACG [C11U A20C C29G],0.568

row,Variant,yeast fitness
1,GUUCCGUUGGUGUAAUGGUAGCGCGUCUGCCUCCUAAGGAGAAGACUGCGGGUUCGAGUCGCGUACGGAACG [C11U A21G C29G C61G],≤ 0.5
2,GUUCCGUUGGUGUAUUGGUAACGCGUCUCCCUCCUAAGGAGAAGAUUGCGGGUUCGAGUCCCGUACGGAACG [C11U A15U C46U],0.741
3,GUUCCGUUGGUGUAAUGGUAACGCGUCUCCCUCCUAAGGAGAAGUCUGCGGGUUCGAGUCCCGUAAGGAACG [C11U A45U C66A],0.659
4,GUUCCGUUGGUGUUACGGUAACGCGUCUCCCUCCUAAGGAGAAGACUGCGGGUUCGAGUCCCGUACGGAACG [C11U A14U U16C],≤ 0.5
5,GUUCCGUUGGUGUUAUGGGAACGCGUCUCCCUCCUAAGGAGAAGACUGCGGGUUCGAGUCCCGUACGGAACG [C11U A14U U19G],≤ 0.5
6,GUUCCGUUGGUGUAAUGGUGACGCGUCUGCCUCGUAAGGAGAAGACUGCGGGUCCGAGUCCCGUACGGAACG [C11U A20G C29G C34G U54C],≤ 0.5
7,GUUCCGUUGGUGUAAUGGUAACGCGUCUCCCUCCUAAGGAGAAGACUGCGGGUUCGUGUGCCGUACGCAACG [C11U A57U C60G G68C],≤ 0.5
8,GUUCCGUUGGUGUACUGGUAACGCGUCUCCCUCCUAAGGAGAAGACUGCGGGUUCGAGUCCCGUACGGAACG [C11U A15C],0.595
9,GUUCCGUUGGUGUAAUGGUAACGCGUCUCCCUCCUAAGGAGACGACUGCGGGUUCGAGUCCCGUAUGGAACG [C11U A43C C66U],0.699
10,GUUCCGUUGGUGUAAUGGUAAGGCGUCUCCCUCCUAAGGAGAAGACUGCGGGUUCGAGUCCUGUACGCAACG [C11U C22G C62U G68C],0.542
11,GUUCCGUUGGUGUAAUGGUAAAGCGUCUGCCUUCUAAGGAGAAGACUGCGGGUUCGAGUCCCGUACGGACCG [C11U C22A C29G C33U A70C],0.551
12,GUUCCGUUGGUGUAAUGGUAAGGCGUCUCCCUCGUAAGGAGAAGACUGCGGGUUCGAGUCCCGUACGGACCG [C11U C22G C34G A70C],≤ 0.5
13,GUUCCGUUGGUGUAAUGGUAACGCGUCUCCCUCCUACGGAGGUGACUGCGGGUUCGAGUCCAGUACGGAACG [C11U A37C A42G A43U C62A],≤ 0.5
14,GUUCCGUUGGUGUAAUGGUAAGGCGUCUCCCUCCUGAGGAGAAGACUGCGGGUUCGAGUCCCGUACGGAACG [C11U C22G A36G],0.675
15,GUUCCGUUGGUGUAAUGGUGACGCGUCUCCCUCCUCAGGAGAAGACUGGGGGUUCGAGUCGGGUACGGAACG [C11U A20G A36C C49G C61G C62G],≤ 0.5
16,GUUCCGUUGGUGUAAUGGUAACGCGUCUCCCUCCUAGGGAGAAGACUGCGAGUUCGAGUCCCGUACGGAACG [C11U A37G G51A],0.568
17,GUUCCGUUGGUGUAAUGGUUACGCGUCUCCCUCCUAAGAAGAAGACUGCGGGUUCGAGUCCCGCCCGGAACG [C11U A20U G39A U64C A65C],≤ 0.5
18,GUUCCGUUGGUGUAAUGGUAACGCGUCUCCCUCCUAAGGAGAAGACUGCGGGUUCGAGUCCCGUACGGCACG [C11U A69C],0.905
